# Screening data (PubChem)
# UCH37 inh = blocks the human deubiquitinase UCH37; purified proteasome/UCH37, Ub-AMC cleavage fluorescence; inhibition, % (concentration not given with the values); 330,000 tested, 0.33% active; AID 588478;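 active = mean inhibition over replicate wells above about 20%, limit read from the data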;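 note: 0% = compound-free wells with enzyme and 100% = wells lacking proteasome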
# Target sequence (Q9Y5K5 whole entry, looked up): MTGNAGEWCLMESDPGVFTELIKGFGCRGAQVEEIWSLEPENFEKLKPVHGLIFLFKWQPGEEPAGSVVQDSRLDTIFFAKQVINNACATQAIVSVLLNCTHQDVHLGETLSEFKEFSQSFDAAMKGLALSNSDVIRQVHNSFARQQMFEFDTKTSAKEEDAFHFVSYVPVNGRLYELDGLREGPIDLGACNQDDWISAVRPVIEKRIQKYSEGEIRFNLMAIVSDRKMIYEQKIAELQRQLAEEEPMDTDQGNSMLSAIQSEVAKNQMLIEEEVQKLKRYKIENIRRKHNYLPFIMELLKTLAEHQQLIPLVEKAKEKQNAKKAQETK
#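 system = Proteasome-associated human UCH37 deubiquitinase | amount = 0.15 nM proteasome as dispensed | medium = pH 7.4 Tris-HCl (50 mM) with ovalbumin, ATP-MgCl2, DTT | incubation = 30 min preincubation with enzyme, 25 min cleavage at room temperature | detection = AMC fluorescence 355/460 nm | read-out basis = percent inhibition | controls = no-proteasome and no-compound wells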
# NALP1 inh = blocks the NALP1 inflammasome reconstituted in yeast. S. cerevisiae NALP1/ASC/caspase-1 growth, X-gal OD620, 72 h. inhibition, % at 10 µM. 280,000 tested, 0.61% active; in the data active = inhibition mostly above about 24%, no sharp cut-off; inactive = mostly below about 32%
# ALR inh = blocks human ALR sulfhydryl oxidase activity; 290,000 tested, 3.8% active; P55789; inhibition, % (concentration not given with the values); purified ALR, DTT oxidation, H2O2 HRP-luminol luminescence;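 active = mean replicate inhibition above about 79%, with every replicate also reaching it, limit read from the data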
# Target sequence (P55789 whole entry, looked up): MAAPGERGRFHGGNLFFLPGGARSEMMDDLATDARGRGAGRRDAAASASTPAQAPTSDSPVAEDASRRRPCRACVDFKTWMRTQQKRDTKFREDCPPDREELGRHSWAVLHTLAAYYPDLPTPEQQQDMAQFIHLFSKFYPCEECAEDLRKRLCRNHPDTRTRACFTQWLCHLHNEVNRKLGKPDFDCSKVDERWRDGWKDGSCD
# Calb FLC = C. albicans growth modulation with fluconazole; C. albicans CaCi-2 + fluconazole, Alamar Blue growth, 48 h; growth inhibition, % (test concentration not listed); 300,000 tested, 0.57% active; AID 1979;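 active = growth inhibition above about 58% in most replicates, limit read from the data, passing the limit was not always enough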;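 note: all wells also contain fluconazole at 8 µg/ml as a sub-toxic cotreatment; 0% = median of DMSO wells and 100% = median of geldanamycin control wells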
# NLRP3 yeast inh = blocks the NALP3 inflammasome reconstituted in yeast. Yeast reconstituted NLRP3/ASC/caspase-1, beta-gal luminescence, 24 h. 330,000 tested, 0.39% active. inhibition, % at 10 µM. AID 2825;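 active = inhibition of 50% or more; inactive = inhibition below 50%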;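 note: plate controls were induced DMSO wells for no effect and uninduced yeast grown without galactose for full effect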
# ATG4B inhibitor = inhibitors of human ATG4B cysteine protease; ATG4B cleavage of LC3-PLA2, NBD-HPC fluorescence, 1 h; AID 504462; inhibition, % at 8.33 µM; 340,000 tested, 0.51% active; in the data active = inhibition above about 40%
# An asterisk follows results filed as active; i = inactive; x = not tested or not shown. This is a sample that favours compounds with a hit; in the whole collection about 4.8% have one here.
SMILES,UCH37 inh,NALP1 inh,ALR inh,Calb FLC,NLRP3 yeast inh,ATG4B inhibitor
CC(C)n1cnc2cc(NCc3ccccn3)ccc21,-1,32,74,6,5,-9
Cc1ccc(CN(C)C(=O)COC(=O)CSc2ccc([N+](=O)[O-])cc2)cc1,3,x,-14,2,20,-8
Cc1ccc(C(=O)NN=Cc2ccoc2)cc1C,5,x,x,x,x,x
O=C(O)c1cc(-c2ccc(C=NNC(=S)Nc3ccccc3)o2)ccc1Cl,-19,x,x,x,x,x
CC1Oc2ccccc2C=C1C=NNC(=O)c1cccnc1 (configuration not stated),-42,x,x,x,x,x
Cc1cc(NC(=O)Nc2cccc(Cl)c2)n(-c2ccccc2)n1,2,8,-8,12,6,-5
CCN(CC(=O)Nc1ccc(N2CCOCC2)cc1)C(=O)COc1ccccc1OC,x,-37,91*,0,2,-15
CCn1c2ccccc2c2cc(C=NNC(=O)c3ccncc3)ccc21,-7,x,x,x,x,x
O=C(CSCc1ccco1)c1ccc(Cl)s1,x,-1,98*,-3,16,x
CC1(C)Cc2ccccc2-c2nnc(SCC(=O)N3CCN(c4ccccc4)CC3)n21,4,5,97*,-2,6,12
COc1ccc(S(=O)(=O)N(CC(=O)NN=Cc2ccc(C(=O)O)cc2)Cc2ccccc2)cc1OC,6,x,x,x,x,x
O=C(Nc1ccccc1N1CCOCC1)c1cccc(F)c1,2,11,96*,7,-30,6
c1cc2c(cc1CNc1ccc(N3CCOCC3)cc1)OCO2,6,x,98*,x,16,-2
COc1ccc(-c2nn(CCC(=O)O)cc2C=NNC(N)=S)cc1,3,x,x,x,x,x
CS(=O)(=O)c1cccc(C(=O)Nc2cccc(-c3nc4ccccc4[nH]3)c2)c1,4,22,99*,35,12,-22
COc1ccc2[nH]cc(C(O)CN3CCN(c4ccccc4)CC3)c2c1 (configuration not stated),3,15,x,-2,x,x
Cc1nc(-c2ccc(S(=O)(=O)N3CCOCC3)cc2)cs1,0,-2,93*,5,6,-3
Cc1ccc(NC(=O)/C(C#N)=N/Nc2ccc(C(=O)O)cc2)c(C)c1,x,x,76*,6,19,1
O=C(COc1ccc(Br)cc1Br)NC(=S)N1CCCc2ccccc21,4,18,93*,-7,18,16
CON=Cc1cccn1-c1nccc(OC)c1C#N,-2,x,x,x,x,x
COc1cc(NC2c3ccccc3C(=O)N2c2ccc(C)cn2)cc(OC)c1OC (configuration not stated),0,8,9,-4,-1,-3
N#CC1=C(N)n2c(sc(=Cc3cccs3)c2=O)=C(C#N)C1c1cccs1 (configuration not stated),9,x,x,x,x,x
COc1ccc(CNc2ccccc2)cc1Br,2,-80,83*,16,19,2
O=C(Cc1ccc(Br)cc1)N1CCN(c2ccccc2)CC1,2,-12,98*,5,24,-17
CCCCCCCC[n+]1cccc(C(=O)N(CC)CC)c1,1,18,-5,-10,8,-13
SMILES,UCH37 inh,NALP1 inh,ALR inh,Calb FLC,NLRP3 yeast inh,ATG4B inhibitor
CCOc1ccc(NC(=O)NNC(=O)c2cc3ccccc3cc2O)cc1,-18,7,1,86*,6,6
CCN(CC)CCC(c1ccc(N(C)C)cc1)c1c(O)cc(OC)cc1OC (configuration not stated),1,15,99*,-2,9,-3
CCOc1ccc(OCC)c(NC(=O)C2CCN(c3nn4c(=O)cc(C)nc4s3)CC2)c1,23*,10,-22,0,13,-15
C/C(=N\Nc1ccc(F)cc1F)c1ccc(F)cc1,x,-14,-2,-11,10,x
COc1ccc(OCC(=O)Nc2ccc3c(c2)CCC3)cc1,3,x,0,x,47,3
COc1ccc(C(=O)N(Cc2sccc2C)C2CCS(=O)(=O)C2)cc1 (configuration not stated),6,26*,-6,1,5,3
COc1cc(C=NNC(=O)c2ccncc2)cc(OC)c1OC,5,x,x,x,x,x
O=[N+]([O-])c1ccc(S(=O)(=O)NN=Cc2ccco2)cc1,2,x,x,x,x,x
CS(=O)(=O)c1ccc(C(=O)OC2CCOC2=O)cc1[N+](=O)[O-] (configuration not stated),7,6,94*,5,14,-10
COc1cc(C=NNC(=O)CCC(=O)Nc2ccc(C)cc2)ccc1O,1,x,x,x,x,x
O=C(c1cc(Cl)ccc1F)N1CCCC(Nc2ccc3c(c2)OCCO3)C1 (configuration not stated),-1,32,97*,-1,20,-1
NC[C@@H]1O[C@H](C23CC4CC(CC(C4)C2)C3)Cc2c1ccc(O)c2O,2,-9,x,101*,10,6
CC(=O)Nc1ccc(NC(=O)COC(=O)CCCc2c[nH]c3ccccc23)cc1,2,x,94*,-4,8,4
COCCCNC(=S)N1CCN(C)CC1,2,x,-2,12,-1,1
COc1ccc(N2CCN(CC(O)COc3ccc4c(c3)CCC4)CC2)cc1 (configuration not stated),2,30,97*,-8,21,-1
Cc1ccc(S(=O)(=O)NN=Cc2ccc(OCC(=O)NC(C)C)cc2)cc1,28*,x,x,x,x,x
Cn1cnnc1Sc1ccc(/C=C(\CC(=O)O)c2nc3ccccc3s2)cc1[N+](=O)[O-],17,-5,66,-2,7,-5
Cc1ccc(C=NNC(=O)Cn2cnc3c2c(=O)n(C)c(=O)n3C)s1,3,x,x,x,x,x
Cc1ccc(/C=N/Nc2ccc3ccccc3n2)o1,x,6,99*,-43,19,-13
Nc1ccc2c(c1)C/C(=C/c1ccco1)C2=O,-281,49*,1,-22,22,-6
Cn1c(=O)c2[nH]c(Nc3ccccc3)nc2n(C)c1=O,6,-68,89*,2,18,-14
COc1cc(C=NNC(=O)C2COc3ccccc3O2)cc(OC)c1OC (configuration not stated),-1,x,x,x,x,x
CN(C)c1cccc(C(=O)NNC(=S)NC2CC3CCC2C3)c1 (configuration not stated),-1,-14,85*,1,25,2
O=C(OCCOc1ccc(Br)cc1)c1ccc(Cl)nc1,-1,6,-1,110*,10,-1
Oc1c(Br)cc(Br)cc1C=Nc1nc2c(s1)CCCC2,2,x,x,x,x,x
